Experimental data published in ChEMBL document CHEMBL2380209, “Synthesis and pharmacological characterization of 4-substituted-2-aminobicyclo[3.1.0]hexane-2,6-dicarboxylates: identification of new potent and selective metabotropic glutamate 2/3 receptor agonists” (J Med Chem, 2013).
One block for each molecule: values may come before it.

Tests used:
[1] = molecular target: T1, Metabotropic glutamate receptor 2 (Homo sapiens, UniProt Q14416); assay: Agonist activity at human mGlu2 receptor expressed in golden Syrian hamster AV12 cells coexpressing EAAT1 after 20 mins by HTRF assay; assay type: cell-based
T1 sequence (Q14416 whole entry): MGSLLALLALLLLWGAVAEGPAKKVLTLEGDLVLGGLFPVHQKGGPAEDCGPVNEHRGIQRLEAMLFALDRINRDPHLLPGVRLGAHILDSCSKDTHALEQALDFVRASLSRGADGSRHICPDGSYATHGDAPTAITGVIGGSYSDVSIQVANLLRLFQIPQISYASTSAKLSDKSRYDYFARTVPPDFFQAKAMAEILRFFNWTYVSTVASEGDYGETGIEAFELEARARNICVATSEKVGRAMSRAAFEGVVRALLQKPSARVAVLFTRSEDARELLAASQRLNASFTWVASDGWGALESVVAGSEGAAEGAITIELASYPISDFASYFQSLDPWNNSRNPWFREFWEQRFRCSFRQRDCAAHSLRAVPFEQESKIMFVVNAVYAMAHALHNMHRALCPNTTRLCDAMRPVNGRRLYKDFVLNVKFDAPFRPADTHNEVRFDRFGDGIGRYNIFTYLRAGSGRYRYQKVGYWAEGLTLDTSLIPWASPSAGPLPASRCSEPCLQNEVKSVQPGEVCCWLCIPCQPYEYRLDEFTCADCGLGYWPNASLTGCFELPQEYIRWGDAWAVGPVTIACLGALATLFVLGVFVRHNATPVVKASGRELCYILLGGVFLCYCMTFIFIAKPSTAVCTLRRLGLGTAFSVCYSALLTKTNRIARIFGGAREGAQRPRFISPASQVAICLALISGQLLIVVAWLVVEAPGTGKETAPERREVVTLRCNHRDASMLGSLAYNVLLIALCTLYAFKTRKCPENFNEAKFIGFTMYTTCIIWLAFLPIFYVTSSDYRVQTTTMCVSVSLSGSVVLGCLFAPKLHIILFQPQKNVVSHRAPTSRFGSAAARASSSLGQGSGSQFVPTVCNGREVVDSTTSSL

[2] = molecular target: Metabotropic glutamate receptor 8 (Homo sapiens, UniProt O00222); assay: Agonist activity at human mGlu8 receptor expressed in golden Syrian hamster AV12 cells coexpressing EAAT1 after 20 mins by FLIPR assay; assay type: cell-based
Chain of Metabotropic glutamate receptor 8 (O00222 whole entry): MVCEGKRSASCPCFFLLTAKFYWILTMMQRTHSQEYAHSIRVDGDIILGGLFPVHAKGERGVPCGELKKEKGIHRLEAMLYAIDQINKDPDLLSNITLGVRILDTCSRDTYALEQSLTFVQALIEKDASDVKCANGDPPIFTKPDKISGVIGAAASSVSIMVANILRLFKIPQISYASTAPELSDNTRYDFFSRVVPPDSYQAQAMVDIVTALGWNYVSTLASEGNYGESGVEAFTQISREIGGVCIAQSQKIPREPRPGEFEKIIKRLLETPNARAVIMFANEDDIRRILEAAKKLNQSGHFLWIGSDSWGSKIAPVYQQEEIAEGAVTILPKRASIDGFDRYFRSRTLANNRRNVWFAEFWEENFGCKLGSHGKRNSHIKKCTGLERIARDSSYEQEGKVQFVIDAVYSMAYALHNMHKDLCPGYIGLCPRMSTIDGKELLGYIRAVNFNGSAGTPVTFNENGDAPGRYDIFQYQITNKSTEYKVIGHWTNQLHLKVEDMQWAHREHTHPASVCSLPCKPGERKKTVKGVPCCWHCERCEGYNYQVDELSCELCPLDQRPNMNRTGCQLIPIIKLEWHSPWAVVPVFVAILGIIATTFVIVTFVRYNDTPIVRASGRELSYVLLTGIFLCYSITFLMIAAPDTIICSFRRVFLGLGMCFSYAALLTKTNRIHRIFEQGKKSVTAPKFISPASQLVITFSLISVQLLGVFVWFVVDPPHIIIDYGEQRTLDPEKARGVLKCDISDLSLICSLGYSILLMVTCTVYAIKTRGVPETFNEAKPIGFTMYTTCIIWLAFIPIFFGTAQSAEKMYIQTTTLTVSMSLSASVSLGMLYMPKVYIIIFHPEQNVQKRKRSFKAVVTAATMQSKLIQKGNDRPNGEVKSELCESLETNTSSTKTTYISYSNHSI

[3] = molecular target: T2, Metabotropic glutamate receptor 6 (Homo sapiens, UniProt O15303); assay: Agonist activity at human mGlu6 receptor expressed in golden Syrian hamster AV12 cells coexpressing EAAT1 after 20 mins by FLIPR assay; assay type: cell-based
T2 sequence (O15303 whole entry): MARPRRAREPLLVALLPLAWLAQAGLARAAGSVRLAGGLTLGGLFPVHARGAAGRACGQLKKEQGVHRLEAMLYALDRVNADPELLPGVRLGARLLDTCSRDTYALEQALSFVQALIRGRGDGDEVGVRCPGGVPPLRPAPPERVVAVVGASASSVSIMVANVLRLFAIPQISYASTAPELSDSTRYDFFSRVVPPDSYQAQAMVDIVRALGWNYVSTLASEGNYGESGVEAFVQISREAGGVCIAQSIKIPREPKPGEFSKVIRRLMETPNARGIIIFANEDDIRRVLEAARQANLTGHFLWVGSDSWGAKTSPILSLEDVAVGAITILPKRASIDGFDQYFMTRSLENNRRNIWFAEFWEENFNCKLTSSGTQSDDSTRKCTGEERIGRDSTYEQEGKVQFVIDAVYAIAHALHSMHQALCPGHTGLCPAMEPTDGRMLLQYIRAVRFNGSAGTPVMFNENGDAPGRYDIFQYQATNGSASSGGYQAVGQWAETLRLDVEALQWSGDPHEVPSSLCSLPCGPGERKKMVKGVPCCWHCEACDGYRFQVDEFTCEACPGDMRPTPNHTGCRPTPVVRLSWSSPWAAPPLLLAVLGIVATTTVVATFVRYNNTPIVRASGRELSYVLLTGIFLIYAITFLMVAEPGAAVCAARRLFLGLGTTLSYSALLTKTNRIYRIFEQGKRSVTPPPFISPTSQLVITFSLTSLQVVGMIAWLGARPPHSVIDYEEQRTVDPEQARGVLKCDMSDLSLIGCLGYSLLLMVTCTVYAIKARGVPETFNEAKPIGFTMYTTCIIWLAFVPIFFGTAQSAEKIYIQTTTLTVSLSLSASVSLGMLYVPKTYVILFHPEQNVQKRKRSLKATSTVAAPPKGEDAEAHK

[4] = molecular target: T1, Metabotropic glutamate receptor 2; assay: Antagonist activity at human mGlu2 receptor expressed in golden Syrian hamster AV12 cells coexpressing EAAT1 assessed as inhibition of forskolin-stimulated cAMP production after 20 mins by HTRF assay; assay type: functional, cell-based
[5] = molecular target: T3, Metabotropic glutamate receptor 3 (Homo sapiens, UniProt Q14832); assay: Antagonist activity at human mGlu3 receptor expressed in golden Syrian hamster AV12 cells coexpressing EAAT1 assessed as inhibition of forskolin-stimulated cAMP production after 20 mins by HTRF assay; assay type: functional, cell-based
T3 sequence (Q14832 whole entry): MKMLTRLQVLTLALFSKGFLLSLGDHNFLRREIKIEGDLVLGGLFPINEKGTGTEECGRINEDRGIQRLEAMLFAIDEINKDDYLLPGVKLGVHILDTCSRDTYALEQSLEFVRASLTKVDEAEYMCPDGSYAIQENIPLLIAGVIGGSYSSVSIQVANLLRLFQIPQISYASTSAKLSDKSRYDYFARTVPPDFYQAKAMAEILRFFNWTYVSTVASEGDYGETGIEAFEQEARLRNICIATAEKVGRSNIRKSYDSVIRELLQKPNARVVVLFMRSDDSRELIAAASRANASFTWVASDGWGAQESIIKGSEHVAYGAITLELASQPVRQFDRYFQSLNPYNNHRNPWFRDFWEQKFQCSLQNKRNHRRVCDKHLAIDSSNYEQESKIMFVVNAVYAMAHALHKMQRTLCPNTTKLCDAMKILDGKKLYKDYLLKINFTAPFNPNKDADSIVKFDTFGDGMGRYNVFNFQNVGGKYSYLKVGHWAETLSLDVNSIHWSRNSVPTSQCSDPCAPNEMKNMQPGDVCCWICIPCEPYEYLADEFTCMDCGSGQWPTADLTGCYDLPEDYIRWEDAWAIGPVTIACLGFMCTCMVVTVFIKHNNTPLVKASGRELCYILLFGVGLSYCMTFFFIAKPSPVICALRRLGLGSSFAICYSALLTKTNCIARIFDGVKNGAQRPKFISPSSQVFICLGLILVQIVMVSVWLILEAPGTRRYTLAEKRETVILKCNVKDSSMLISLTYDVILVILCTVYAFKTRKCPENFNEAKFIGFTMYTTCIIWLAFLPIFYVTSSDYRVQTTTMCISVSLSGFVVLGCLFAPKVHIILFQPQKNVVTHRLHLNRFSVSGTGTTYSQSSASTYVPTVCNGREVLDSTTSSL

[6] = molecular target: T3, Metabotropic glutamate receptor 3; assay: Agonist activity at human mGlu3 receptor expressed in golden Syrian hamster AV12 cells coexpressing EAAT1 after 20 mins by HTRF assay; assay type: cell-based
Rattus norvegicus [7] = assay: Neurotoxicity in Sprague-Dawley rat assessed as impairment of motor coordination at 30 mg/kg, po administered 2 hrs prior to test by rotarod test; assay type: toxicity, organism-based; design: dose 30 mg/kg, route oral; conditions: in vivo
Method in brief: (§1)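 Rats were trained to stay on a 4 rpm rotorod for 1 min, with up to four attempts, and were retested 30-60 min later; failures were excluded. Trained rats (8/group) received oral aqueous solution (3, 10 or 30 mg/kg) or vehicle and were retested 120 min later, scored as seconds on the rotorod. One-way ANOVA with Dunnett's test was run against vehicle.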

[8] = Half life in Sprague-Dawley rat at 3 mg/kg, po by LC/MS/MS analysis; assay type: ADME, organism-based; design: dose 3 mg/kg, route oral; conditions: in vivo
Method in brief: (§2)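 Fasted male Sprague Dawley rats (~250 g) were dosed with an aqueous solution adjusted to pH 7-7.5 with NaOH, by oral gavage (1, 3, 10 mg/kg) or intravenously (3 mg/kg). Serial jugular-catheter blood samples (11-12 per rat) went into EDTA tubes over 24 h. Plasma was extracted by SPE with an analog internal standard and run on an anion-exchange HPLC column, SRM m/z 204.1 > 77.1. Parameters came from noncompartmental analysis and are reported as means.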

[9] = Tmax in Sprague-Dawley rat at 1 mg/kg, po by LC/MS/MS analysis; assay type: ADME, organism-based; design: dose 1 mg/kg, route oral; conditions: in vivo; method in brief: as §2
[10] = Clearance in Sprague-Dawley rat at 3 mg/kg, iv up to 24 hrs by LC/MS/MS analysis; assay type: ADME, organism-based; design: dose 3 mg/kg, route intravenous; conditions: in vivo; method in brief: as §2
[11] = Volume of distribution at steady state in Sprague-Dawley rat at 3 mg/kg, iv up to 24 hrs by LC/MS/MS analysis; assay type: ADME, organism-based; design: dose 3 mg/kg, route intravenous; conditions: in vivo, read-out: Vdss; method in brief: as §2
[12] = AUC (0 to 24 hrs) in Sprague-Dawley rat at 3 mg/kg, iv by LC/MS/MS analysis; assay type: ADME, organism-based; design: time < 24 hr, dose 3 mg/kg, route intravenous; conditions: plasma; method in brief: as §2
[13] = Half life in Sprague-Dawley rat at 1 mg/kg, po by LC/MS/MS analysis; assay type: ADME, organism-based; design: dose 1 mg/kg, route oral; conditions: in vivo; method in brief: as §2
[14] = Tmax in Sprague-Dawley rat at 10 mg/kg, po by LC/MS/MS analysis; assay type: ADME, organism-based; design: dose 10 mg/kg, route oral; conditions: in vivo; method in brief: as §2
[15] = Cmax in Sprague-Dawley rat at 1 mg/kg, po up to 24 hrs by LC/MS/MS analysis; assay type: ADME, organism-based; design: dose 1 mg/kg, route oral; conditions: in vivo; method in brief: as §2
[16] = AUC (0 to 24 hrs) in Sprague-Dawley rat at 1 mg/kg, po by LC/MS/MS analysis; assay type: ADME, organism-based; design: time < 24 hr, dose 1 mg/kg, route oral; conditions: plasma; method in brief: as §2
[17] = Initial plasma concentration in Sprague-Dawley rat at 3 mg/kg, iv by LC/MS/MS analysis; assay type: ADME, organism-based; design: dose 3 mg/kg, route intravenous; method in brief: as §2
[18] = Tmax in Sprague-Dawley rat at 3 mg/kg, iv by LC/MS/MS analysis; assay type: ADME, organism-based; design: dose 3 mg/kg, route intravenous; conditions: in vivo; method in brief: as §2
Rattus norvegicus [19] = assay: Antipsychotic activity in po dosed Sprague-Dawley rat assessed as decrease in PCP-elicited ambulations administered 2 hrs prior to test measured for 60 mins; assay type: functional
[20] = Cmax in Sprague-Dawley rat at 10 mg/kg, po up to 24 hrs by LC/MS/MS analysis; assay type: ADME, organism-based; design: dose 10 mg/kg, route oral; conditions: in vivo; method in brief: as §2
[21] = Cmax in Sprague-Dawley rat at 3 mg/kg, po up to 24 hrs by LC/MS/MS analysis; assay type: ADME, organism-based; design: dose 3 mg/kg, route oral; conditions: in vivo; method in brief: as §2
[22] = Half life in Sprague-Dawley rat at 3 mg/kg, iv by LC/MS/MS analysis; assay type: ADME, organism-based; design: dose 3 mg/kg, route intravenous; conditions: in vivo; method in brief: as §2
[23] = AUC (0 to 24 hrs) in Sprague-Dawley rat at 3 mg/kg, po by LC/MS/MS analysis; assay type: ADME, organism-based; design: time < 24 hr, dose 3 mg/kg, route oral; conditions: plasma; method in brief: as §2
[24] = Tmax in Sprague-Dawley rat at 3 mg/kg, po by LC/MS/MS analysis; assay type: ADME, organism-based; design: dose 3 mg/kg, route oral; conditions: in vivo; method in brief: as §2
Rattus norvegicus [25] = assay: Neurotoxicity in Sprague-Dawley rat assessed as impairment of motor coordination at 3 to 10 mg/kg, po administered 2 hrs prior to test by rotarod test; assay type: toxicity, organism-based; design: dose 3-10 mg/kg, route oral; conditions: in vivo; method in brief: as §1
[26] = Oral bioavailability in Sprague-Dawley rat at 3 mg/kg up to 24 hrs by LC/MS/MS analysis; assay type: ADME, organism-based; conditions: in vivo; method in brief: as §2
[27] = Half life in Sprague-Dawley rat at 10 mg/kg, po by LC/MS/MS analysis; assay type: ADME, organism-based; design: dose 10 mg/kg, route oral; conditions: in vivo; method in brief: as §2
[28] = AUC (0 to 24 hrs) in Sprague-Dawley rat at 10 mg/kg, po by LC/MS/MS analysis; assay type: ADME, organism-based; design: time < 24 hr, dose 10 mg/kg, route oral; conditions: plasma; method in brief: as §2
[29] = molecular target: T2, Metabotropic glutamate receptor 6; assay: Agonist activity at human mGlu6 receptor expressed in golden Syrian hamster AV12 cells coexpressing EAAT1 assessed as inhibition of forskolin-stimulated cAMP production after 20 mins by FLIPR assay
[30] = molecular target: T2, Metabotropic glutamate receptor 6; assay: Antagonist activity at human mGlu6 receptor expressed in golden Syrian hamster AV12 cells coexpressing EAAT1 assessed as inhibition of forskolin-stimulated cAMP production after 20 mins by FLIPR assay relative to control; assay type: functional, cell-based

EC50 [1]: 7.6 nM
EC50 [2]: > 25000 nM
EC50 [3]: 4370 nM
Compound: N[C@@]1(C(=O)O)C[C@@H](O)[C@H]2[C@H](C(=O)O)[C@H]21

IC50 [4]: 7020 nM
EC50 [2]: > 25000 nM
IC50 [5]: 895 nM
EC50 [3]: 1270 nM
Compound: N[C@@]1(C(=O)O)C[C@@H](Sc2ccccc2)[C@H]2[C@H](C(=O)O)[C@H]21

EC50 [6]: 24.9 nM
EC50 [1]: 21.2 nM
EC50 [2]: > 25000 nM
EC50 [3]: 9370 nM
Compound: N[C@H]1C[C@@](N)(C(=O)O)[C@@H]2[C@@H](C(=O)O)[C@@H]21

EC50 [6]: 12.3 nM
EC50 [1]: 8.2 nM
EC50 [2]: 12400 nM
EC50 [3]: 780 nM
Compound: [N-]=[N+]=N[C@@H]1C[C@@](N)(C(=O)O)[C@@H]2[C@@H](C(=O)O)[C@@H]21

half-life [8]: 3.5 h
Tmax [9]: 2.5 h
clearance [10]: 14.8 mL/min/kg
Vd [11]: 1.25 L/kg
AUC(0-t) at 24 h [12]: 16.7 µM·h
half-life [13]: 2.7 h
Tmax [14]: 2 h
Cmax [15]: 0.713 µM
AUC(0-t) at 24 h [16]: 2.79 µM·h
C0 [17]: 36.7 µM
Tmax [18]: 0 h
EC50 [6]: 0.24 nM
Cmax [20]: 7.94 µM
Cmax [21]: 3.94 µM
half-life [22]: 7.3 h
AUC(0-t) at 24 h [23]: 10.7 µM·h
Tmax [24]: 1.8 h
bioavailability [26]: 64.4%
half-life [27]: 5.9 h
EC50 [1]: 0.56 nM
EC50 [2]: 11500 nM
EC50 [3]: 1410 nM
AUC(0-t) at 24 h [28]: 23.6 µM·h
Compound: N[C@@]1(C(=O)O)C[C@@H](F)[C@H]2[C@H](C(=O)O)[C@H]21
Activity (Rattus norvegicus [7]): Toxic
Activity (Rattus norvegicus [19]): Dose-dependent effect
ED50 (Rattus norvegicus [19]): 2.08 mg/kg
Activity (Rattus norvegicus [25]): Non-toxic

EC50 [29]: 3040 nM
EC50 [1]: 7.5 nM
EC50 [2]: > 25000 nM
Compound: N[C@@]1(C(=O)O)C[C@H](O)[C@H]2[C@H](C(=O)O)[C@H]21

EC50 [6]: 166 nM
EC50 [1]: 28.6 nM
EC50 [2]: > 25000 nM
EC50 [3]: 9280 nM
Compound: C[C@H]1C[C@@](N)(C(=O)O)[C@@H]2[C@@H](C(=O)O)[C@@H]21

EC50 [29]: 1890 nM
EC50 [6]: 23.5 nM
%max [30]: 100%
EC50 [1]: 12.2 nM
EC50 [2]: 12000 nM
Compound: [N-]=[N+]=N[C@H]1C[C@@](N)(C(=O)O)[C@@H]2[C@@H](C(=O)O)[C@@H]21

IC50 [4]: 4990 nM
EC50 [2]: > 25000 nM
IC50 [5]: 3390 nM
EC50 [3]: 6690 nM
Compound: CC(=O)N[C@@H]1C[C@@](N)(C(=O)O)[C@@H]2[C@@H](C(=O)O)[C@@H]21

EC50 [1]: 1170 nM
EC50 [2]: > 25000 nM
IC50 [5]: 3370 nM
EC50 [3]: 3250 nM
Compound: N[C@@]1(C(=O)O)C[C@H](Sc2ccccc2)[C@H]2[C@H](C(=O)O)[C@H]21

EC50 [6]: 27.1 nM
EC50 [2]: > 25000 nM
EC50 [3]: 3360 nM
Compound: N[C@@]1(C(=O)O)CC[C@H]2[C@H](C(=O)O)[C@H]21

EC50 [29]: 267 nM
EC50 [6]: 15.5 nM
%max [30]: 100%
EC50 [1]: 1.3 nM
EC50 [2]: 1590 nM
Compound: C=C1C[C@@](N)(C(=O)O)[C@H]2[C@@H]1[C@@H]2C(=O)O

EC50 [6]: 193 nM
EC50 [1]: 257 nM
EC50 [2]: 4300 nM
EC50 [3]: 709 nM
Compound: CC(=O)N[C@H]1C[C@@](N)(C(=O)O)[C@@H]2[C@@H](C(=O)O)[C@@H]21

EC50 [6]: 57.1 nM
EC50 [1]: 47.9 nM
EC50 [2]: > 25000 nM
EC50 [3]: 11800 nM
Compound: N[C@@H]1C[C@@](N)(C(=O)O)[C@@H]2[C@@H](C(=O)O)[C@@H]21

EC50 [1]: 63.6 nM
EC50 [2]: > 25000 nM
IC50 [5]: 3420 nM
EC50 [3]: 7540 nM
Compound: C[C@@H]1C[C@@](N)(C(=O)O)[C@@H]2[C@@H](C(=O)O)[C@@H]21

EC50 [29]: 1380 nM
EC50 [6]: 0.11 nM
%max [30]: 100%
EC50 [1]: 0.16 nM
EC50 [2]: 6530 nM
Compound: N[C@@]1(C(=O)O)CC(=O)[C@H]2[C@H](C(=O)O)[C@H]21
